Results: ChEMBL document CHEMBL4138318, “Discovery of 5-Cyano-6-phenylpyrimidin Derivatives Containing an Acylurea Moiety as Orally Bioavailable Reversal Agents against P-Glycoprotein-Mediated Mutidrug Resistance” (J Med Chem, 2018)
Calls of active or inactive are those of the source. No cut-off for these calls is given here.

Key:
[1] = molecular target: T1, ATP-dependent translocase ABCB1 (Homo sapiens, UniProt P08183); experiment: Inhibition of ABCB1 in human SW620/AD300 cells assessed as potentiation of paclitaxel-induced cytotoxicity after 72 hrs by MTT assay; assay type: cell-based
T1 sequence (P08183 whole entry): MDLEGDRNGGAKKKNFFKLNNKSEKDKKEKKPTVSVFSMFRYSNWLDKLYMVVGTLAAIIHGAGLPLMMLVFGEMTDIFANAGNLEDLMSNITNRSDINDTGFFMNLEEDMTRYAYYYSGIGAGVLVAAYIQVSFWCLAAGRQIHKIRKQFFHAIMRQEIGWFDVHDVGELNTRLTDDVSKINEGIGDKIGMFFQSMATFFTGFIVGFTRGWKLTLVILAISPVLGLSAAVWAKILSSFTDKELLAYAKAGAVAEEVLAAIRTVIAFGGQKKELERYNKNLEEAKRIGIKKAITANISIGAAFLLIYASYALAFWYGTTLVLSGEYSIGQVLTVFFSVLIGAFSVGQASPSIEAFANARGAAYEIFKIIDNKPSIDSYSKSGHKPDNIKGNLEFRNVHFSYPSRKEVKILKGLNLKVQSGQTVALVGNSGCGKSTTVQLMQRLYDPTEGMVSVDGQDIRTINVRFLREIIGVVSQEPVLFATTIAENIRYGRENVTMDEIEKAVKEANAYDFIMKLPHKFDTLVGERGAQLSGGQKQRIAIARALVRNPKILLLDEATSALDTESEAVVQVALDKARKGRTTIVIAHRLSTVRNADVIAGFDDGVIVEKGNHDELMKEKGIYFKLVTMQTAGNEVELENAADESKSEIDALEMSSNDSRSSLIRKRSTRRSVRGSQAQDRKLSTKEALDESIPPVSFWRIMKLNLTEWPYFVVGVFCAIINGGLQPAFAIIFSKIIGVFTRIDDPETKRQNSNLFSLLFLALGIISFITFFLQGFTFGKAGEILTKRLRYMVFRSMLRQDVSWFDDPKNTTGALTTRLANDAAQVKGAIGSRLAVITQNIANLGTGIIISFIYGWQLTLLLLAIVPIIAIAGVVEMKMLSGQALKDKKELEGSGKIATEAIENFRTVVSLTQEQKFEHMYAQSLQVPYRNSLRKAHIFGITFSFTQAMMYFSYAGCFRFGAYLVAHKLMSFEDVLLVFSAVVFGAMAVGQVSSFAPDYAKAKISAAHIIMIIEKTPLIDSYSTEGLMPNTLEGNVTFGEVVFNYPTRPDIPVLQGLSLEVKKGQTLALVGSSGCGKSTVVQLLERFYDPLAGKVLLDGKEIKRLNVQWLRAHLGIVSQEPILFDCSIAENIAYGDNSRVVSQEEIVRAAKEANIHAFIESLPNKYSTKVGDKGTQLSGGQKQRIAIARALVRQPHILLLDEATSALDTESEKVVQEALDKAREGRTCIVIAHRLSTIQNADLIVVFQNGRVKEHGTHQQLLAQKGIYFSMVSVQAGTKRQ
Summary of the method: (§1)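 SW620/AD300 cells (~5×10^3/well) treated with graded paclitaxel with or without modulator (2 µM, or 0.5-2 µM in dose series; 0.1% DMSO solvent control) for 72 h; MTT (5 mg/mL stock) added 4 h, absorbance 490 nm. IC50 as mean ± SD of three independent runs; reversal fold = paclitaxel IC50 without/with modulator.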

[2] = molecular target: T1, ATP-dependent translocase ABCB1; experiment: Inhibition of ABCB1 in human SW620/AD300 cells assessed as potentiation of paclitaxel-induced cytotoxicity by measuring fold reduction in paclitaxel IC50 at 2 uM after 72 hrs by MTT assay relative to paclitaxel alone; assay type: cell-based; summary of the method: as §1
[3] = molecular target: Cytochrome P450 3A4 (Homo sapiens, UniProt P08684); experiment: Inhibition of recombinant human CYP3A4 up to 32 uM in presence of NADPH generating system by fluorescence assay; assay type: ADME; conditions: recombinant enzyme
Sequence of Cytochrome P450 3A4 (P08684 whole entry): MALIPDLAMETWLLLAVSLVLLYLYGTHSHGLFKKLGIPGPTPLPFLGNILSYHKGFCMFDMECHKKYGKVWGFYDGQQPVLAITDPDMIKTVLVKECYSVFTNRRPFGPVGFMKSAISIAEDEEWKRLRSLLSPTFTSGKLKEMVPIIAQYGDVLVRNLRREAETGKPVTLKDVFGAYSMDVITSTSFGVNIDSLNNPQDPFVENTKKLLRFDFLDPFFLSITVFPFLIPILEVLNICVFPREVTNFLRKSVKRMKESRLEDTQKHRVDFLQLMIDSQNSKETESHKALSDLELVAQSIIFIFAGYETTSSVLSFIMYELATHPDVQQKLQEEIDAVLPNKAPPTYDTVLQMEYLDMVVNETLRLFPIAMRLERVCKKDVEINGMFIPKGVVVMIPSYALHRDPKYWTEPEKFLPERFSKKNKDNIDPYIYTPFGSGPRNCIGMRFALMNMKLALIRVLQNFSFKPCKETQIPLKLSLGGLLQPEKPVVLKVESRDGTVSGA

[4] = Cytotoxicity against human SW620/AD300 cells assessed as survival at 2 uM after 72 hrs by MTT assay relative to control; assay type: cell-based; conditions: read-out: Survival
[5] = molecular target: T1, ATP-dependent translocase ABCB1; experiment: Inhibition of ABCB1 in human SW620/AD300 cells assessed as potentiation of paclitaxel-induced cytotoxicity by measuring fold reduction in paclitaxel IC50 at 1 uM after 72 hrs by MTT assay; assay type: cell-based; summary of the method: as §1
[6] = Cytotoxicity against human SW620 cells assessed as survival at 2 uM after 72 hrs by MTT assay relative to control; assay type: cell-based, SW-620; conditions: read-out: Survival
[7] = test system: SW620/AD300; experiment: Effect on subcellular localization of ABCB1 in human SW620/AD300 cells at 2 uM after 48 hrs by Hoechst 33258 staining-based immunofluorescence assay; assay type: functional, cell-based
Summary of the method: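 About 1×10^4 cells on coverslips incubated with compound 48 h, fixed in 4% paraformaldehyde ≥20 min, blocked 2 h in PBS with 5% BSA, anti-ABCB1 primary overnight at 4℃, Alexa Fluor 488 anti-goat secondary 2 h, nuclei stained with Hoechst 33258 20 min; imaged by laser scanning confocal microscopy.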

[8] = molecular target: T1, ATP-dependent translocase ABCB1; experiment: Inhibition of ABCB1 in human SW620/AD300 cells assessed as potentiation of paclitaxel-induced cytotoxicity by measuring fold reduction in paclitaxel IC50 at 0.5 uM after 72 hrs by MTT assay; assay type: cell-based; summary of the method: as §1
[9] = molecular target: T1, ATP-dependent translocase ABCB1; experiment: Inhibition of ABCB1 in human SW620/AD300 cells assessed as decrease in rhodamine 123 efflux up to 4 uM preincubated for 4 hrs followed by 30 mins incubation in Rho-123 containing medium and subsequent incubation in Rho-123 free medium up to 120 mins by flow cytometry; assay type: cell-based
Summary of the method: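 Cells loaded with rhodamine 123 as in the accumulation assay (4 h compound pre-exposure, 1 µg/mL dye 30 min, 37℃), then kept in dye-free medium with or without reversal agent for 30, 60, 90 or 120 min at 37℃; intracellular fluorescence read by flow cytometry at 488/530 nm. Three independent experiments.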

| SMILES | inhibition (INH) [1] | fold change (FC) [2] | inhibition (INH) [3] | viability at 72 h, 2 µM [4] | fold change (FC) [5] | viability at 72 h, 2 µM [6] | Activity [7] | fold change (FC) [8] | inhibition (INH) [9] |
| --- | --- | --- | --- | --- | --- | --- | --- | --- | --- |
| COc1ccc(CCN(C)CCCC(C#N)(c2ccc(OC)c(OC)c2)C(C)C)cc1OC (configuration not stated) | Dose-dependent effect | – | – | – | – | – | – | – | – |
| COc1cc(-c2nc(SCC(=O)NC(=O)Nc3ccccc3)nc(Nc3cccc(Cl)c3)c2C#N)cc(OC)c1OC | Dose-dependent effect | 261.63 | Not Active | > 90% | 26.33 | > 90% | inactive | 37.04 | Active |
| COc1cc(-c2nc(SCC(=O)NC(=O)Nc3ccccn3)nc(Nc3ccc(Br)cc3)c2C#N)cc(OC)c1OC | Dose-dependent effect | 190.27 | Not Active | > 90% | 32.2 | > 90% | inactive | 8.019 | Active |
| COc1cc(-c2nc(SCc3cn(CC(=O)NC(=O)Nc4ccccn4)nn3)nc(Nc3ccc(C)cc3)c2C#N)cc(OC)c1OC | – | 6.23 | – | > 90% | – | > 90% | – | – | – |
